From ChEMBL document CHEMBL4725236, “Synthesis and pharmacological evaluation of bivalent tethered ligands to target the mGlu heterodimeric receptor results in a compound with mGlu homodimer selectivity” (Bioorg Med Chem Lett, 2020)

What was measured:
Format in all cases: cell-based
[1] = biological target: Metabotropic glutamate receptor 2 (Rattus norvegicus, UniProt P31421); experiment: Positive allosteric modulation of rat mGlu2 receptor expressed in HEK293 cells coexpressing GIRK assessed as thallium influx in presence of EC20 glutamate by CODA-RET assay
Sequence of Metabotropic glutamate receptor 2 (P31421 whole entry): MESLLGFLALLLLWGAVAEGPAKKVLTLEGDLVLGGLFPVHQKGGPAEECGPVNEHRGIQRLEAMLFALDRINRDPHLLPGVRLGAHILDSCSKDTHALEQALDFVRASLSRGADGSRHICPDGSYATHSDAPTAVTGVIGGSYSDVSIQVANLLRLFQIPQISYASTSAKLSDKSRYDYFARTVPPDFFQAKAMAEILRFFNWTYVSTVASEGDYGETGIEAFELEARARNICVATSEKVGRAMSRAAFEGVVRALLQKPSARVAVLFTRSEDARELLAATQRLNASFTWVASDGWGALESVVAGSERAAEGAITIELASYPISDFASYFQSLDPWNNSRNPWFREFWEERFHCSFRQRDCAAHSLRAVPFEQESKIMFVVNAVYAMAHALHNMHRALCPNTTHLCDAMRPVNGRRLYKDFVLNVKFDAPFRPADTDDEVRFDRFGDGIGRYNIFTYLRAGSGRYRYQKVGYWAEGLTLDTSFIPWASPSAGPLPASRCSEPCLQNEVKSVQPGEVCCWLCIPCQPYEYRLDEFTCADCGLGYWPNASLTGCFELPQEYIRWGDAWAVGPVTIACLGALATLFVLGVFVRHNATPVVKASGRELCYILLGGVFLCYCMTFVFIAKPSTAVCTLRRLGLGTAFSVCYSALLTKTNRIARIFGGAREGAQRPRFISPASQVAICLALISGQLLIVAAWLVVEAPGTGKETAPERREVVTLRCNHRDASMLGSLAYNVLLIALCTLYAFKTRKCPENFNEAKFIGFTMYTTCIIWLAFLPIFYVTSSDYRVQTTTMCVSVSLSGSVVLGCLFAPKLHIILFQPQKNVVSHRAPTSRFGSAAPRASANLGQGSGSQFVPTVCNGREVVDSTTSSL
Method in brief: (§1)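 HEK293/GIRK thallium flux assay in cells expressing only mGlu2 or only mGlu4. Concentration-response measured against a fixed EC20 glutamate level. Potency (EC50), Hill slope and efficacy (% of the response to saturating glutamate) come from a single experiment run in triplicate.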

HEK293 = experiment: Positive allosteric modulation of rat mGlu2/mGlu4 receptor expressed in HEK293 cells coexpressing GIRK assessed as thallium influx by CODA-RET assay relative to glutamate; conditions: filed as positive allosteric modulator
Method in brief: (§2)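 HEK293 cells co-expressing mGlu2, mGlu4 and GIRK channels; thallium flux read-out. Test compound concentration-response in the presence of a fixed EC20 glutamate concentration. Gives EC50, Hill slope and maximal response as % of a saturating glutamate concentration. N=3 experiments, each in triplicate.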

[2] = Positive allosteric modulation of rat mGlu2/mGlu4 receptor expressed in HEK293 cells coexpressing GIRK assessed as thallium influx in presence of EC20 glutamate by CODA-RET assay; method in brief: as §2
[3] = biological target: Metabotropic glutamate receptor 4 (Rattus norvegicus, UniProt P31423); experiment: Positive allosteric modulation of rat mGlu4 receptor expressed in HEK293 cells coexpressing GIRK assessed as thallium influx in presence of EC20 glutamate by CODA-RET assay; method in brief: as §1
Sequence of Metabotropic glutamate receptor 4 (P31423 whole entry): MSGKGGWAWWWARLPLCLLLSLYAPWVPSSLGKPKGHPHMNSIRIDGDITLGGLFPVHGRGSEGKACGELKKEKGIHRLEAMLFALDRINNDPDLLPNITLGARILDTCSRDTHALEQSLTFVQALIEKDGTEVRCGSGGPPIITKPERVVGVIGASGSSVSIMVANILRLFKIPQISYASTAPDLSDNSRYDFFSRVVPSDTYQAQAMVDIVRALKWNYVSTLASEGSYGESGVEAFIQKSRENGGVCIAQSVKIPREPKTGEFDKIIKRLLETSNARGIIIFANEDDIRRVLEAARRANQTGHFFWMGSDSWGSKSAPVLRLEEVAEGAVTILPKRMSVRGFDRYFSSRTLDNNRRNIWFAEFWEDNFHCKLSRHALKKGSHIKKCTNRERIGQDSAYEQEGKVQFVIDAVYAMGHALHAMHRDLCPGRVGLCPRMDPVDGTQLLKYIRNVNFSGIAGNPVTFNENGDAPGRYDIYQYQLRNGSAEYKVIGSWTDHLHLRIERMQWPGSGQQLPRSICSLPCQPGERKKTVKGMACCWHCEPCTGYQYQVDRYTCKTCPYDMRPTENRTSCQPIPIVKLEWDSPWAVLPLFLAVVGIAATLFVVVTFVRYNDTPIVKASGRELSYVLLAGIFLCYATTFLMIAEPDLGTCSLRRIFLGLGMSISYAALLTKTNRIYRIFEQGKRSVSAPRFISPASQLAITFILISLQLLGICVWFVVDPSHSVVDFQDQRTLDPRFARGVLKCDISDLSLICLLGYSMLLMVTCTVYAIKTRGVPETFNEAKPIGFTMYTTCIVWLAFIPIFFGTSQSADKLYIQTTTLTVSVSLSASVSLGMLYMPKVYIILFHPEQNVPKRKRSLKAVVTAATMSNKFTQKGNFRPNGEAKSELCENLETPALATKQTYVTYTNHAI

[4] = biological target: Metabotropic glutamate receptor 2 (Rattus norvegicus) (UniProt P31421); experiment: Positive allosteric modulation of rat mGlu2 receptor expressed in HEK293 cells coexpressing GIRK assessed as thallium influx by CODA-RET assay relative to glutamate; conditions: filed as positive allosteric modulator; method in brief: as §1
Sequence of Metabotropic glutamate receptor 2 (Rattus norvegicus) (P31421 19-872 limits assumed): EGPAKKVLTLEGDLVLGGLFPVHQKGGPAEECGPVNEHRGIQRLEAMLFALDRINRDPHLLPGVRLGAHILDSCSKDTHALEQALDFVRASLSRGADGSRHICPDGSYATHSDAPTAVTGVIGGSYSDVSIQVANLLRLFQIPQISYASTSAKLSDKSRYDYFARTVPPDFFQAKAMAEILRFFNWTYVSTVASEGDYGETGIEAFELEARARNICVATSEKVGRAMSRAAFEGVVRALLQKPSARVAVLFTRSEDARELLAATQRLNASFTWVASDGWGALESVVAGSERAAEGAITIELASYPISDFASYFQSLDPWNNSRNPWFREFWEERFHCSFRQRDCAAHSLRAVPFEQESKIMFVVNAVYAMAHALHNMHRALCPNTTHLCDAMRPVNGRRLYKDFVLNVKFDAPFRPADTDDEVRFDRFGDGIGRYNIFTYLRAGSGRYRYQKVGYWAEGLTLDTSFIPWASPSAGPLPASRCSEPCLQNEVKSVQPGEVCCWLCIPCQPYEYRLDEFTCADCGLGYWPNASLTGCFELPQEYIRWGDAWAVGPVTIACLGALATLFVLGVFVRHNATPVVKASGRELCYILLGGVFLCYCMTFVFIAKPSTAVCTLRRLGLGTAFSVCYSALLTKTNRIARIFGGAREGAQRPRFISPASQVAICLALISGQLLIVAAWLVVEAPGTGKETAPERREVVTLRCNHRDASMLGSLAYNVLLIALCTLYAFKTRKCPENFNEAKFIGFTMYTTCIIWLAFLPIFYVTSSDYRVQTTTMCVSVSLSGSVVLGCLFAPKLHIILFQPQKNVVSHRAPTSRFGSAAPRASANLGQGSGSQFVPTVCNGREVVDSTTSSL

[5] = biological target: Metabotropic glutamate receptor 4 (Rattus norvegicus) (UniProt P31423); experiment: Positive allosteric modulation of rat mGlu4 receptor expressed in HEK293 cells coexpressing GIRK assessed as thallium influx by CODA-RET assay relative to glutamate; conditions: filed as positive allosteric modulator; method in brief: as §1
Sequence of Metabotropic glutamate receptor 4 (Rattus norvegicus) (P31423 whole entry): as the sequence (P31423 whole entry) above

Row | EC50 [1] | EC50 [2] | EC50 [3] | Emax [4] | Emax [5] | SMILES | Emax (HEK293)
1 | 281 nM | 463 nM | 657 nM | 92% | 104% | COc1cc(NC(=O)c2ccccn2)ccc1NC(=O)c1ccc(NC(=O)COCC(=O)NCCNC(=O)COc2ccc(-c3cccc(COc4cc5c(c(C)c4C)C(=O)C(C4CCCC4)C5)c3)cc2C(=O)O)cc1Cl (stereo not given) | 70%
2 | 54 nM | 90 nM | 38 nM | 100% | 114% | COc1cc(NC(=O)c2ccccn2)ccc1NC(=O)c1ccc(NC(=O)COCC(=O)NCCCNC(=O)COc2ccc(-c3cccc(COc4cc5c(c(C)c4C)C(=O)C(C4CCCC4)C5)c3)cc2C(=O)O)cc1Cl (stereo not given) | –
3 | 1180 nM | 2070 nM | > 10000 nM | 102% | 45% | COc1cc(NC(=O)c2ccccn2)ccc1NC(=O)c1ccc(NC(=O)COCC(=O)NCCCCCCCCCCCCNC(=O)COc2ccc(-c3cccc(COc4cc5c(c(C)c4C)C(=O)C(C4CCCC4)C5)c3)cc2C(=O)O)cc1Cl (stereo not given) | 71%
4 | 84.3 nM | 300 nM | – | 88.2% | – | COc1ccc(-c2cccc(COc3cc4c(c(C)c3C)C(=O)C(C3CCCC3)C4)c2)cc1C(=O)O (stereo not given) | 64.5%
5 | 92 nM | 128 nM | 35 nM | 102% | 110% | COc1cc(NC(=O)c2ccccn2)ccc1NC(=O)c1ccc(NC(=O)COCC(=O)NCCCCCNC(=O)COc2ccc(-c3cccc(COc4cc5c(c(C)c4C)C(=O)C(C4CCCC4)C5)c3)cc2C(=O)O)cc1Cl (stereo not given) | 89%
6 | 62 nM | – | – | 113% | – | Cc1c(OCc2cccc(-c3ccc(O)c(C(=O)O)c3)c2)cc2c(c1C)C(=O)C(C1CCCC1)C2 (stereo not given) | –
7 | 98 nM | 150 nM | 33 nM | 98% | 113% | COc1cc(NC(=O)c2ccccn2)ccc1NC(=O)c1ccc(NC(=O)COCC(=O)NCCCCNC(=O)COc2ccc(-c3cccc(COc4cc5c(c(C)c4C)C(=O)C(C4CCCC4)C5)c3)cc2C(=O)O)cc1Cl (stereo not given) | 88%
8 | 134 nM | 350 nM | > 10000 nM | 102% | 41% | COc1cc(NC(=O)c2ccccn2)ccc1NC(=O)c1ccc(NC(=O)COCC(=O)NCCCCCCCCCCNC(=O)COc2ccc(-c3cccc(COc4cc5c(c(C)c4C)C(=O)C(C4CCCC4)C5)c3)cc2C(=O)O)cc1Cl (stereo not given) | 86%
9 | – | 2760 nM | 34 nM | – | 94.4% | COc1cc(NC(=O)c2ccccn2)ccc1NC(=O)c1ccccc1Cl | 42%
10 | 94 nM | 371 nM | 32 nM | 97% | 52% | COc1cc(NC(=O)c2ccccn2)ccc1NC(=O)c1ccc(NC(=O)COCC(=O)NCCCCCCCCNC(=O)COc2ccc(-c3cccc(COc4cc5c(c(C)c4C)C(=O)C(C4CCCC4)C5)c3)cc2C(=O)O)cc1Cl (stereo not given) | 83%
11 | 122 nM | 524 nM | 30 nM | 101% | 85% | COc1cc(NC(=O)c2ccccn2)ccc1NC(=O)c1ccc(NC(=O)COCC(=O)NCCCCCCCNC(=O)COc2ccc(-c3cccc(COc4cc5c(c(C)c4C)C(=O)C(C4CCCC4)C5)c3)cc2C(=O)O)cc1Cl (stereo not given) | 86%
12 | 69 nM | – | – | 118% | – | Cc1c(OCc2cccc(-c3cccc(C(=O)O)c3)c2)cc2c(c1C)C(=O)C(C1CCCC1)C2 (stereo not given) | –
13 | 62 nM | 680 nM | 32 nM | 102% | 106% | COc1cc(NC(=O)c2ccccn2)ccc1NC(=O)c1ccc(NC(=O)COCC(=O)NCCCCCCNC(=O)COc2ccc(-c3cccc(COc4cc5c(c(C)c4C)C(=O)C(C4CCCC4)C5)c3)cc2C(=O)O)cc1Cl (stereo not given) | 101%
